Experimental data reported in ChEMBL document CHEMBL5724801, “EUbOPEN Chemogenomics Library - Multiplex” (2024).
Values joined by “and” are separate entries in the source; they are usually repeats but may differ in a detail not shown here. Equal entries are not always repeated.

Test system: Fibroblast
Test: Multiplex assay against human fibroblast
Format: toxicity, cell-based
How it was run: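 Cells stained live at seeding with Hoechst33342, BioTracker Green Microtubule Cytoskeleton Dye, MitoTracker Red and Annexin V Alexa Fluor 680 were imaged on a CQ1 microscope at 37°C and 5% CO2 after compound addition. Their classification by CellPathfinder machine-learning gating ran from Hoechst high-intensity objects versus normal cells, to healthy, pyknosed or fragmented nuclei among normal cells, to mitotic or apoptotic among pyknosed cells. Tubulin, mitochondrial-mass and membrane-permeability phenotypes are per cents of healthy-nucleus cells.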

[1] = 12 h, 1 µM, compound concentration 1 uM
[2] = 12 h, 10 µM, compound concentration 10 uM
[3] = 24 h, 1 µM, compound concentration 1 uM
[4] = 24 h, 10 µM, compound concentration 10 uM
[5] = 48 h, 1 µM, compound concentration 1 uM
[6] = 48 h, 10 µM, compound concentration 10 uM

## CCCCC(=O)N(Cc1ccc(-c2ccccc2-c2nnn[nH]2)cc1)[C@H](C(=O)O)C(C)C
[1]
  Population Apoptotic (%): 45% and 44%
  Population Fragmented Nuclei (%): 9% and 21%
  Population Healthy Nuclei (%): 74% and 54%
  Population Hoechst High Intensity Objects (%): 4% and 3%
  Population Membrane Permeable-Phenotype (%): 0% and 8%
  Population Mitochondria Different-Phenotype (%): 0% and 6%
  Population Mitotic Cells (%): 54% and 55%
  Population Normal (%): 95% and 96%
  Population Pyknosed Nuclei (%): 16% and 24%
  Population Tubulin-Different-Phenotype (%): 20% and 36%
  Total Cell Count: 143 and 156
[2]
  Population Apoptotic (%): 37%
  Population Fragmented Nuclei (%): 20% and 27%
  Population Healthy Nuclei (%): 56% and 42%
  Population Hoechst High Intensity Objects (%): 0% and 3%
  Population Membrane Permeable-Phenotype (%): 3% and 11%
  Population Mitochondria Different-Phenotype (%): 3% and 11%
  Population Mitotic Cells (%): 62%
  Population Normal (%): 100% and 96%
  Population Pyknosed Nuclei (%): 22% and 29%
  Population Tubulin-Different-Phenotype (%): 23% and 51%
  Total Cell Count: 106 and 130
[3]
  Population Apoptotic (%): 66% and 38%
  Population Fragmented Nuclei (%): 15% and 21%
  Population Healthy Nuclei (%): 70% and 52%
  Population Hoechst High Intensity Objects (%): 0% and 2%
  Population Membrane Permeable-Phenotype (%): 1% and 2%
  Population Mitochondria Different-Phenotype (%): 2% and 1%
  Population Mitotic Cells (%): 33% and 61%
  Population Normal (%): 99% and 97%
  Population Pyknosed Nuclei (%): 14% and 25%
  Population Tubulin-Different-Phenotype (%): 17% and 25%
  Total Cell Count: 146 and 145
[4]
  Population Apoptotic (%): 48% and 35%
  Population Fragmented Nuclei (%): 18% and 25%
  Population Healthy Nuclei (%): 56% and 44%
  Population Hoechst High Intensity Objects (%): 2% and 4%
  Population Membrane Permeable-Phenotype (%): 0% and 9%
  Population Mitochondria Different-Phenotype (%): 1% and 10%
  Population Mitotic Cells (%): 51% and 64%
  Population Normal (%): 97% and 95%
  Population Pyknosed Nuclei (%): 25% and 29%
  Population Tubulin-Different-Phenotype (%): 31% and 65%
  Total Cell Count: 110 and 130
[5]
  Population Apoptotic (%): 80% and 40%
  Population Fragmented Nuclei (%): 18% and 27%
  Population Healthy Nuclei (%): 71% and 51%
  Population Hoechst High Intensity Objects (%): 6% and 3%
  Population Membrane Permeable-Phenotype (%): 0% and 1%
  Population Mitochondria Different-Phenotype (%): 1% and 3%
  Population Mitotic Cells (%): 20% and 59%
  Population Normal (%): 93% and 96%
  Population Pyknosed Nuclei (%): 10% and 21%
  Population Tubulin-Different-Phenotype (%): 17% and 33%
  Total Cell Count: 153 and 155
[6]
  Population Apoptotic (%): 64% and 57%
  Population Fragmented Nuclei (%): 28% and 39%
  Population Healthy Nuclei (%): 56% and 39%
  Population Hoechst High Intensity Objects (%): 4%
  Population Membrane Permeable-Phenotype (%): 0% and 7%
  Population Mitochondria Different-Phenotype (%): 5%
  Population Mitotic Cells (%): 35% and 42%
  Population Normal (%): 95%
  Population Pyknosed Nuclei (%): 15% and 20%
  Population Tubulin-Different-Phenotype (%): 30% and 69%
  Total Cell Count: 112 and 141

## CC(F)(F)CN1CCOc2c(nn(-c3ccccc3Cl)c2-c2ccc(Cl)cc2)C1=O
[1]
  Population Apoptotic (%): 42% and 31%
  Population Healthy Nuclei (%): 66% and 48%
  Population Hoechst High Intensity Objects (%): 0%
  Population Membrane Permeable-Phenotype (%): 1%
  Population Mitochondria Different-Phenotype (%): 4% and 10%
  Population Mitotic Cells (%): 57% and 68%
  Population Normal (%): 99% and 93%
  Population Pyknosed Nuclei (%): 15% and 25%
  Population Tubulin-Different-Phenotype (%): 61%
  Total Cell Count: 125 and 122
[2]
  Population Apoptotic (%): 47% and 30%
  Population Healthy Nuclei (%): 66% and 53%
  Population Hoechst High Intensity Objects (%): 1% and 5%
  Population Membrane Permeable-Phenotype (%): 0% and 2%
  Population Mitochondria Different-Phenotype (%): 19% and 8%
  Population Mitotic Cells (%): 52% and 70%
  Population Normal (%): 98% and 94%
  Population Pyknosed Nuclei (%): 17% and 15%
  Population Tubulin-Different-Phenotype (%): 49% and 57%
  Total Cell Count: 109 and 134
[3]
  Population Apoptotic (%): 61% and 64%
  Population Healthy Nuclei (%): 65% and 52%
  Population Hoechst High Intensity Objects (%): 1% and 4%
  Population Membrane Permeable-Phenotype (%): 1%
  Population Mitochondria Different-Phenotype (%): 2% and 10%
  Population Mitotic Cells (%): 38% and 36%
  Population Normal (%): 98% and 95%
  Population Pyknosed Nuclei (%): 15% and 20%
  Population Tubulin-Different-Phenotype (%): 75%
  Total Cell Count: 119 and 129
[4]
  Population Apoptotic (%): 33% and 35%
  Population Healthy Nuclei (%): 65% and 54%
  Population Hoechst High Intensity Objects (%): 0% and 1%
  Population Membrane Permeable-Phenotype (%): 0% and 6%
  Population Mitochondria Different-Phenotype (%): 26% and 10%
  Population Mitotic Cells (%): 66% and 64%
  Population Normal (%): 99% and 98%
  Population Pyknosed Nuclei (%): 10% and 14%
  Population Tubulin-Different-Phenotype (%): 58% and 60%
  Total Cell Count: 111 and 121
[5]
  Population Apoptotic (%): 56% and 40%
  Population Healthy Nuclei (%): 63% and 53%
  Population Hoechst High Intensity Objects (%): 1% and 4%
  Population Membrane Permeable-Phenotype (%): 4% and 1%
  Population Mitotic Cells (%): 43% and 60%
  Population Normal (%): 98% and 95%
  Population Pyknosed Nuclei (%): 11% and 7%
  Population Tubulin-Different-Phenotype (%): 35% and 72%
  Total Cell Count: 136 and 135
[6]
  Population Apoptotic (%): 78% and 54%
  Population Healthy Nuclei (%): 56% and 54%
  Population Hoechst High Intensity Objects (%): 1%
  Population Membrane Permeable-Phenotype (%): 0% and 3%
  Population Mitotic Cells (%): 21% and 45%
  Population Normal (%): 98%
  Population Pyknosed Nuclei (%): 11% and 7%
  Population Tubulin-Different-Phenotype (%): 57%
  Total Cell Count: 120 and 141

## COc1ccc2c(c1)C(C(=O)N(Cc1ccc(N(C)C)cc1)c1ccc(C(C)C)cc1)CCC2.Cl (stereo not given)
[1]
  Population Apoptotic (%): 57% and 45%
  Population Fragmented Nuclei (%): 15% and 20%
  Population Healthy Nuclei (%): 72% and 55%
  Population Hoechst High Intensity Objects (%): 1% and 5%
  Population Membrane Permeable-Phenotype (%): 1% and 5%
  Population Mitochondria Different-Phenotype (%): 7% and 15%
  Population Mitotic Cells (%): 42% and 54%
  Population Normal (%): 98% and 94%
  Population Pyknosed Nuclei (%): 11% and 23%
  Population Tubulin-Different-Phenotype (%): 22% and 57%
  Total Cell Count: 163 and 138
[2]
  Population Apoptotic (%): 58% and 53%
  Population Fragmented Nuclei (%): 17% and 38%
  Population Healthy Nuclei (%): 69% and 51%
  Population Hoechst High Intensity Objects (%): 1% and 2%
  Population Membrane Permeable-Phenotype (%): 0% and 6%
  Population Mitochondria Different-Phenotype (%): 12% and 14%
  Population Mitotic Cells (%): 41% and 46%
  Population Normal (%): 98% and 97%
  Population Pyknosed Nuclei (%): 13% and 10%
  Population Tubulin-Different-Phenotype (%): 67% and 77%
  Total Cell Count: 181 and 148
[3]
  Population Apoptotic (%): 55%
  Population Fragmented Nuclei (%): 11% and 19%
  Population Healthy Nuclei (%): 77% and 59%
  Population Hoechst High Intensity Objects (%): 1% and 3%
  Population Membrane Permeable-Phenotype (%): 0% and 2%
  Population Mitochondria Different-Phenotype (%): 5% and 11%
  Population Mitotic Cells (%): 44%
  Population Normal (%): 98% and 96%
  Population Pyknosed Nuclei (%): 11% and 20%
  Population Tubulin-Different-Phenotype (%): 25% and 41%
  Total Cell Count: 156 and 136
[4]
  Population Apoptotic (%): 50% and 42%
  Population Fragmented Nuclei (%): 17% and 39%
  Population Healthy Nuclei (%): 72% and 55%
  Population Hoechst High Intensity Objects (%): 3% and 2%
  Population Membrane Permeable-Phenotype (%): 0% and 2%
  Population Mitochondria Different-Phenotype (%): 15% and 12%
  Population Mitotic Cells (%): 50% and 57%
  Population Normal (%): 96% and 97%
  Population Pyknosed Nuclei (%): 10% and 4%
  Population Tubulin-Different-Phenotype (%): 63% and 85%
  Total Cell Count: 180 and 148
[5]
  Population Apoptotic (%): 66% and 52%
  Population Fragmented Nuclei (%): 17% and 26%
  Population Healthy Nuclei (%): 75% and 61%
  Population Hoechst High Intensity Objects (%): 1%
  Population Membrane Permeable-Phenotype (%): 1% and 5%
  Population Mitochondria Different-Phenotype (%): 3% and 13%
  Population Mitotic Cells (%): 33% and 47%
  Population Normal (%): 98%
  Population Pyknosed Nuclei (%): 6% and 12%
  Population Tubulin-Different-Phenotype (%): 27% and 46%
  Total Cell Count: 180 and 152
[6]
  Population Apoptotic (%): 71% and 75%
  Population Fragmented Nuclei (%): 21% and 45%
  Population Healthy Nuclei (%): 71% and 52%
  Population Hoechst High Intensity Objects (%): 4% and 0%
  Population Membrane Permeable-Phenotype (%): 0% and 3%
  Population Mitochondria Different-Phenotype (%): 8%
  Population Mitotic Cells (%): 28% and 25%
  Population Normal (%): 95% and 99%
  Population Pyknosed Nuclei (%): 7% and 2%
  Population Tubulin-Different-Phenotype (%): 71% and 81%
  Total Cell Count: 203 and 174
